Test results: ChEMBL document CHEMBL1131440, “Synthesis and potent antifolate activity and cytotoxicity of B-ring deaza analogues of the nonpolyglutamatable dihydrofolate reductase inhibitor Nalpha-(4-amino-4-deoxypteroyl)-Ndelta-hemiphthaloyl- L-ornithine (PT523)” (J Med Chem, 1998)

Columns and labels:
[1] = Compound was tested for in vitro antitumor activity, using SCC25 human head and neck squamous carcinoma cells; type: functional; settings: SCC-25
Outline: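 Clonogenic assay: SCC25 cells exposed to graded drug concentrations for 72 h at 37 °C, 5% CO2, in DMEM with 10% FBS and hydrocortisone ([…]). Then replated as single cells at drug-dependent densities and grown in drug-free medium 10-14 days. Colonies stained with crystal violet; only colonies of ≥50 cells scored. IC50 is mean ± SD of ≥3 assays on different days.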

786-0 = experiment: Compound was evaluated for in vitro activity against 786-0 kidney cell lines (Human tumor cells ); type: functional, cell-based
Outline: (§1)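 NCI Developmental Therapeutics Program human tumor cell panel; drug exposure in 96-well plates for the last 48 h of a 72-h incubation, then cells stained for total protein with sulforhodamine B per the standard NCI protocol. Data supplied by NCI.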

A498 = experiment: Compound was evaluated for in vitro activity against A498 kidney cell lines (Human tumor cells ); type: functional, cell-based; outline: as §1
ACHN = experiment: Compound was evaluated for in vitro activity against ACHN kidney cell lines (Human tumor cells ); type: functional, cell-based; outline: as §1
A549 = experiment: Compound was evaluated for in vitro activity against A549/ATCC lung cancer cell lines (Human tumor cells )
BT-549 = experiment: Compound was evaluated for in vitro activity against BT-549 breast cancer cell lines (Human tumor cells ); type: functional, cell-based; outline: as §1
CCRF-CEM = experiment: Compound was evaluated for in vitro activity against CCRF-CEM leukemia cell lines (Human tumor cells ); type: functional, cell-based; outline: as §1
COLO 205 = experiment: Compound was evaluated for in vitro activity against COLO 205 Colon cell lines (Human tumor cells ); type: functional, cell-based
Outline: (§2)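 Total protein then stained with sulforhodamine B following the standard NCI protocol. Data supplied by the NCI Developmental Therapeutics Program.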

DU-145 = experiment: Compound was evaluated for in vitro activity against DU-145 prostate cell lines (Human tumor cells ); type: functional, cell-based; outline: as §1
Dihydrofolate reductase = target: T1, Dihydrofolate reductase (Homo sapiens, UniProt P00374); experiment: Compound was evaluated for the inhibition of Dihydrofolate reductase at concentration ranged from 0.15-0.50 uM
T1 sequence (P00374 whole entry): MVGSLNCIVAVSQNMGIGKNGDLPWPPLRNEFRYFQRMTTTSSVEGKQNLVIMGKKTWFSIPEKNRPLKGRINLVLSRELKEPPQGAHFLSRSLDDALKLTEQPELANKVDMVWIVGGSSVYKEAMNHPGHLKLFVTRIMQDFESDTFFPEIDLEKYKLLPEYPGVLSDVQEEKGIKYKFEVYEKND

HCT-15 = experiment: Compound was evaluated for in vitro activity against HCT-15 Colon cell lines (Human tumor cells ); type: functional, cell-based; outline: as §1
HCT-116 = experiment: Compound was evaluated for in vitro activity against HCT116 Colon cell lines (Human tumor cells ); type: functional, cell-based; outline: as §1
HOP-92 = experiment: Compound was evaluated for in vitro activity against HOP-92 lung cancer cell lines (Human tumor cells ); type: functional, cell-based; outline: as §1
HCC 2998 = experiment: Compound was evaluated for in vitro activity against HCC2998 Colon cell lines (Human tumor cells ); type: functional, cell-based; outline: as §1
HL-60 = experiment: Compound was evaluated for in vitro activity against HL-60(TB) leukemia cell lines (Human tumor cells ); type: functional, cell-based; outline: as §1
Hs-578T = experiment: Compound was evaluated for in vitro activity against Hs 578.T breast cancer cell lines (Human tumor cells ); type: functional, cell-based; outline: as §1
KM12 = experiment: Compound was evaluated for in vitro activity against KM-12 Colon cell lines (Human tumor cells ); type: functional, cell-based; outline: as §1
K562 = experiment: Compound was evaluated for in vitro activity against K562 leukemia cell lines (Human tumor cells ); type: functional, cell-based; outline: as §1
IGROV-1 = experiment: Compound was evaluated for in vitro activity against IGROV1 Ovary cell lines (Human tumor cells ); type: functional, cell-based; outline: as §1
M14 = experiment: Compound was evaluated for in vitro activity against M14 Melanoma cell lines (Human tumor cells ); type: functional, cell-based; outline: as §1
LOX IMVI = experiment: Compound was evaluated for in vitro activity against LOXIMV1 Melanoma cell lines (Human tumor cells ); type: functional, cell-based; outline: as §2
MDA-MB-435 = experiment: Compound was evaluated for in vitro activity against MDA-MB-435 breast cancer cell lines (Human tumor cells ); type: functional, cell-based; outline: as §1
Malme-3M = experiment: Compound was evaluated for in vitro activity against MALME-3M Melanoma cell lines (Human tumor cells ); type: functional, cell-based; outline: as §1
MCF7 = experiment: Compound was evaluated for in vitro activity against MCF-7 breast cancer cell lines (Human tumor cells ); type: functional, cell-based; outline: as §2
NCI-H460 = experiment: Compound was evaluated for in vitro activity against NCI-H460 lung cancer cell lines (Human tumor cells ); type: functional, cell-based; outline: as §1
NCI-H226 = experiment: Compound was evaluated for in vitro activity against NCI-H226 lung cancer cell lines (Human tumor cells ); type: functional, cell-based; outline: as §1
OVCAR-3 = experiment: Compound was evaluated for in vitro activity against OVCAR-3 Ovary cell lines (Human tumor cells ); type: functional, cell-based; outline: as §2
OVCAR-8 = experiment: Compound was evaluated for in vitro activity against OVCAR-8 Ovary cell lines (Human tumor cells ); type: functional, cell-based; outline: as §1
OVCAR-4 = experiment: Compound was evaluated for in vitro activity against OVCAR-4 Ovary cell lines (Human tumor cells ); type: functional, cell-based; outline: as §1
OVCAR-5 = experiment: Compound was evaluated for in vitro activity against OVCAR-5 Ovary cell lines (Human tumor cells ); type: functional, cell-based; outline: as §1
NCI-H23 = experiment: Compound was evaluated for in vitro activity against NCI-H23 lung cancer cell lines (Human tumor cells ); type: functional, cell-based; outline: as §1
PC-3 = experiment: Compound was evaluated for in vitro activity against PC-3 prostate cell lines (Human tumor cells ); type: functional, cell-based; outline: as §1
RXF 393 = experiment: Compound was evaluated for in vitro activity against RXF-393 kidney cell lines (Human tumor cells ); type: functional, cell-based; outline: as §1
RPMI-8226 = experiment: Compound was evaluated for in vitro activity against RPMI-8226 leukemia cell lines (Human tumor cells ); type: functional, cell-based; outline: as §1
SF-268 = experiment: Compound was evaluated for in vitro activity against SF-268 CNS cell lines (Human tumor cells ); type: functional, cell-based; outline: as §1
SF-295 = experiment: Compound was evaluated for in vitro activity against SF-295 CNS cell lines (Human tumor cells ); type: functional, cell-based; outline: as §1
SNB- = experiment: Compound was evaluated for in vitro activity against […] CNS cell lines (Human tumor cells ); type: functional, cell-based; outline: as §1
SR = experiment: Compound was evaluated for in vitro activity against SR leukemia cell lines (Human tumor cells ); type: functional, cell-based; outline: as §1
SK-MEL-28 = experiment: Compound was evaluated for in vitro activity against SK-MEL28 Melanoma cell lines (Human tumor cells ); type: functional, cell-based; outline: as §1
SK-MEL-2 = experiment: Compound was evaluated for in vitro activity against SK-MEL-2 Melanoma cell lines (Human tumor cells ); type: functional, cell-based; outline: as §1
SK-MEL-5 = experiment: Compound was evaluated for in vitro activity against SK-MEL-5 Melanoma cell lines (Human tumor cells ); type: functional, cell-based; outline: as §1
TK-10 = experiment: Compound was evaluated for in vitro activity against TK-10 kidney cell lines (Human tumor cells ); type: functional, cell-based; outline: as §1
T47D = experiment: Compound was evaluated for in vitro activity against T-47D breast cancer cell lines (Human tumor cells ); type: functional, cell-based; outline: as §1
UACC-257 = experiment: Compound was evaluated for in vitro activity against UACC-257 Melanoma cell lines (Human tumor cells ); type: functional, cell-based; outline: as §1
U-251 = experiment: Compound was evaluated for in vitro activity against U251 CNS cell lines (Human tumor cells ); type: functional, cell-based; outline: as §1
NCI/ADR-RES = experiment: Compound was evaluated for in vitro activity against NCI/ADR-RES breast cancer cell lines (Human tumor cells ); type: functional, cell-based; outline: as §2
NCI-H522 = experiment: Compound was evaluated for in vitro activity against NCI-H522 lung cancer cell lines (Human tumor cells ); type: functional, cell-based; outline: as §1
SF-539 = experiment: Compound was evaluated for in vitro activity against SF-539 CNS cell lines (Human tumor cells ); type: functional, cell-based; outline: as §2
MOLT-4 = experiment: Compound was evaluated for in vitro activity against MOLT-4 leukemia cell lines (Human tumor cells ); type: functional, cell-based; outline: as §1
UACC-62 = experiment: Compound was evaluated for in vitro activity against UACC-62 Melanoma cell lines (Human tumor cells ); type: functional, cell-based; outline: as §1
EKVX = experiment: Compound was evaluated for in vitro activity against EKVX lung cancer cell lines (Human tumor cells ); type: functional, cell-based; outline: as §1

## Nc1nc(N)c2cc(CNc3ccc(C(=O)NC(CCCNC(=O)c4ccccc4C(=O)O)C(=O)O)cc3)ccc2n1 (centres undefined)
[1]
  IC50: 0.61 nM

## Cc1c(CNc2ccc(C(=O)NC(CCCNC(=O)c3ccccc3C(=O)O)C(=O)O)cc2)cnc2nc(N)nc(N)c12 (centres undefined)
786-0
  IC50: < 0.1 nM
A498
  IC50: > 1000 nM
ACHN
  IC50: 0.39 nM
A549
  IC50: 0.42 nM
BT-549
  IC50: > 1000 nM
CCRF-CEM
  IC50: 0.57 nM
COLO 205
  IC50: 6.7 nM
DU-145
  IC50: < 1 nM
Dihydrofolate reductase
  Ki: 0.0004 nM
HCT-15
  IC50: 0.45 nM
HCT-116
  IC50: 0.58 nM
HOP-92
  IC50: > 1000 nM
HCC 2998
  IC50: 0.9 nM
HL-60
  IC50: < 1 nM
Hs-578T
  IC50: 100 nM
KM12
  IC50: 0.52 nM
K562
  IC50: < 0.1 nM
IGROV-1
  IC50: 0.52 nM
M14
  IC50: 0.66 nM
LOX IMVI
  IC50: < 0.1 nM
MDA-MB-435
  IC50: 0.6 nM
Malme-3M
  IC50: 47 nM
MCF7
  IC50: 0.7 nM
NCI-H460
  IC50: 0.38 nM
NCI-H226
  IC50: 0.62 nM
OVCAR-3
  IC50: 17 nM
OVCAR-8
  IC50: 0.32 nM
OVCAR-4
  IC50: > 1000 nM
OVCAR-5
  IC50: 200 nM
NCI-H23
  IC50: 1.5 nM
PC-3
  IC50: < 0.1 nM
RXF 393
  IC50: 380 nM
RPMI-8226
  IC50: 0.84 nM
SF-268
  IC50: 0.36 nM
SF-295
  IC50: 0.59 nM
SNB-
  IC50: 2.2 nM
SR
  IC50: 0.45 nM
SK-MEL-28
  IC50: 190 nM
SK-MEL-2
  IC50: > 1000 nM
[1]
  IC50: 0.72 nM
SK-MEL-5
  IC50: 0.64 nM
TK-10
  IC50: > 1000 nM
T47D
  IC50: > 1000 nM
UACC-257
  IC50: 470 nM
U-251
  IC50: 3.6 nM
NCI/ADR-RES
  IC50: 0.3 nM
NCI-H522
  IC50: 1.5 nM
SF-539
  IC50: 0.46 nM
MOLT-4
  IC50: 0.57 nM
UACC-62
  IC50: 0.4 nM
EKVX
  IC50: 2.5 nM

## CN(Cc1cnc2nc(N)nc(N)c2n1)c1ccc(C(=O)N[C@@H](CCC(=O)O)C(=O)O)cc1 [METHOTREXATE]
A498
  IC50: > 1000 nM
A549
  IC50: 33 nM
BT-549
  IC50: > 1000 nM
CCRF-CEM
  IC50: 29 nM
COLO 205
  IC50: 870 nM
DU-145
  IC50: 45 nM
HOP-92
  IC50: > 1000 nM
HCC 2998
  IC50: 110 nM
HL-60
  IC50: 39 nM
Hs-578T
  IC50: > 1000 nM
KM12
  IC50: 33 nM
K562
  IC50: 26 nM
IGROV-1
  IC50: 65 nM
M14
  IC50: 32 nM
MDA-MB-435
  IC50: > 1000 nM
Malme-3M
  IC50: > 1000 nM
NCI-H226
  IC50: > 1000 nM
OVCAR-4
  IC50: > 1000 nM
OVCAR-5
  IC50: 980 nM
PC-3
  IC50: 27 nM
RXF 393
  IC50: > 1000 nM
RPMI-8226
  IC50: 33 nM
SF-295
  IC50: 36 nM
SNB-
  IC50: > 1000 nM
SR
  IC50: 33 nM
SK-MEL-28
  IC50: > 1000 nM
SK-MEL-2
  IC50: > 1000 nM
[1]
  IC50: 15 nM
TK-10
  IC50: > 1000 nM
T47D
  IC50: > 1000 nM
UACC-257
  IC50: 790 nM
U-251
  IC50: 63 nM
NCI-H522
  IC50: 450 nM
MOLT-4
  IC50: 28 nM
EKVX
  IC50: > 1000 nM

## Nc1nc(N)c2cc(CNc3ccc(C(=O)NC(CCCNC(=O)c4ccccc4C(=O)O)C(=O)O)cc3)cnc2n1 (centres undefined)
Dihydrofolate reductase
  Ki: 0.00041 nM
[1]
  IC50: 1.8 nM
